{"source": "ChEMBL document CHEMBL1208725", "about": "“Prostaglandin phospholipid conjugates with unusual biophysical and cytotoxic properties” (Bioorg Med Chem Lett, 2010)", "key": {"HT-29 [1]": {"tested_on": "HT-29", "assay": "Cytotoxicity against human HT-29 cells after 24 hrs by MTT assay", "format": "functional, cell-based", "conditions": "HT-29, 24 h", "how_it_was_run": "(§1)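 Colon cancer cells were incubated with the substances for 24 h. Viability was then read by MTT assay 48 h after incubation. IC₅₀ values are mean SD, n ≥ 3.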"}, "COLO 205 [2]": {"tested_on": "COLO 205", "assay": "Cytotoxicity against human COLO205 cells after 24 hrs by MTT assay", "format": "functional, cell-based", "conditions": "COLO 205, 24 h", "how_it_was_run": "as §1"}, "[3]": {"assay": "Chemical stability of the compound in presence of snake venom secretory phospholipase A2 after 24 hrs by MALDI-TOF MS analysis", "format": "physicochemical", "how_it_was_run": "(§2)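 Formulated lipid suspensions (extruded through a 100 nm filter) were incubated with purified snake venom sPLA₂ (Agkistrodon piscivorus piscivorus and Naja mossambica mossambica) with stirring at 37 °C. Samples were taken at 2, 24 and 48 h for MALDI-TOF MS. The matrix was DHB and CF₃COONa in methanol with DPPG as internal standard. Hydrolysis was estimated as conversion of the conjugate.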"}, "HT-29 [4]": {"tested_on": "HT-29", "assay": "Cytotoxicity against human HT-29 cells after 24 hrs by MTT assay in presence of snake venom secretory phospholipase A2", "format": "functional, cell-based", "conditions": "HT-29, 24 h"}, "COLO 205 [5]": {"tested_on": "COLO 205", "assay": "Induction of apoptosis in human COLO205 cells at 20 uM", "format": "functional, cell-based"}, "COLO 205 [6]": {"tested_on": "COLO 205", "assay": "Induction of apoptosis in human COLO205 cells assessed as complete cell death at 100 uM", "format": "functional, cell-based"}, "[7]": {"tested_on": "secretory phospholipase A2", "assay": "Chemical stability of the compound in presence of snake venom secretory phospholipase A2 after 48 hrs by MALDI-TOF MS analysis", "format": "physicochemical", "conditions": "read-out: Stability", "how_it_was_run": "as §2"}}, "note": "The source made the active and inactive calls. The calls are words filed in the database; no cut-off is given here."}
{"compound": "CCCCC/C=C/C=C1\\C(=O)C=C[C@@H]1C/C=C/CCCC(=O)O", "values": [{"measurement": "IC50", "setting": "HT-29 [1]", "result": 1.6, "unit": "µM"}, {"measurement": "IC50", "setting": "COLO 205 [2]", "result": 4, "unit": "µM"}]}
{"compound": "CCCCC/C=C/C=C1\\C(=O)C=C[C@H]1C/C=C/CCCC(=O)O[C@H](COC(=O)CCCCCCCCCCCCCCCCC)COP(=O)([O-])OC[C@@H](O)CO.[Na+]", "values": [{"measurement": "Stability", "setting": "[3]", "result": "Unstable"}, {"measurement": "IC50", "setting": "HT-29 [1]", "result": 32, "unit": "µM"}, {"measurement": "IC50", "setting": "HT-29 [4]", "result": 6.4, "unit": "µM"}, {"measurement": "IC50", "setting": "COLO 205 [2]", "result": 17, "unit": "µM"}, {"measurement": "Activity", "setting": "COLO 205 [5]", "result": "Active"}, {"measurement": "Activity", "setting": "COLO 205 [6]", "result": "Active"}]}
{"compound": "CCCCC/C=C/C=C1\\C(=O)C=C[C@H]1C/C=C/CCCC(=O)O[C@H](COCCCCCCCCCCCCCCCCCC)COP(=O)(O)OC[C@@H](O)CO", "values": [{"measurement": "remaining at 48 h", "setting": "[7]", "result": 70, "unit": "%"}, {"measurement": "IC50", "setting": "HT-29 [1]", "result": 6, "unit": "µM"}, {"measurement": "IC50", "setting": "HT-29 [4]", "result": 2.2, "unit": "µM"}, {"measurement": "IC50", "setting": "COLO 205 [2]", "result": 9, "unit": "µM"}, {"measurement": "Activity", "setting": "COLO 205 [5]", "result": "Active"}, {"measurement": "Activity", "setting": "COLO 205 [6]", "result": "Active"}]}
